Data from ChEMBL document CHEMBL4689842, “EUbOPEN Chemogenomics Library wave 1” (2021).

System: Fibroblast
Test: Multiplex assay against human fibroblast
Assay type: toxicity, cell-based
How it was run: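 Live cells were stained at seeding with Hoechst33342, BioTracker Green Microtubule Cytoskeleton Dye, MitoTracker Red and Annexin V Alexa Fluor 680. Following compound addition, they were imaged on a CQ1 microscope at 37°C and 5% CO2 and gated by CellPathfinder machine learning into Hoechst high-intensity objects or normal cells, with normal cells split into healthy, pyknosed or fragmented nuclei and pyknosed cells into mitotic or apoptotic. Tubulin, mitochondrial-mass and membrane-permeability phenotypes are per cents of healthy-nucleus cells.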

[1] = 12 h, 1 µM, compound concentration 1 uM, replicate 1
[2] = 12 h, 1 µM, compound concentration 1 uM, replicate 2
[3] = 12 h, 10 µM, compound concentration 10 uM, replicate 1
[4] = 12 h, 10 µM, compound concentration 10 uM, replicate 2
[5] = 24 h, 1 µM, compound concentration 1 uM, replicate 1
[6] = 24 h, 1 µM, compound concentration 1 uM, replicate 2
[7] = 24 h, 10 µM, compound concentration 10 uM, replicate 1
[8] = 24 h, 10 µM, compound concentration 10 uM, replicate 2
[9] = 48 h, 1 µM, compound concentration 1 uM, replicate 1
[10] = 48 h, 1 µM, compound concentration 1 uM, replicate 2
[11] = 48 h, 10 µM, compound concentration 10 uM, replicate 1
[12] = 48 h, 10 µM, compound concentration 10 uM, replicate 2

CN1C2CCC1CC(OC(c1ccc(F)cc1)c1ccc(F)cc1)C2.Cl (centres undefined)
Population Apoptotic (%) [1]: 53%
Population Fragmented Nuclei (%) [1]: 26%
Population Healthy Nuclei (%) [1]: 45%
Population Hoechst High Intensity Objects (%) [1]: 12%
Population Membrane Permeable-Phenotype (%) [1]: 21%
Population Mitochondria Different-Phenotype (%) [1]: 11%
Population Mitotic Cells (%) [1]: 46%
Population Normal (%) [1]: 87%
Population Pyknosed Nuclei (%) [1]: 27%
Population Tubulin-Different-Phenotype (%) [1]: 52%
Total Cell Count [1]: 106
Population Apoptotic (%) [2]: 100%
Population Fragmented Nuclei (%) [2]: 5%
Population Healthy Nuclei (%) [2]: 92%
Population Hoechst High Intensity Objects (%) [2]: 2%
Population Membrane Permeable-Phenotype (%) [2]: 3%
Population Mitochondria Different-Phenotype (%) [2]: 4%
Population Mitotic Cells (%) [2]: 0%
Population Normal (%) [2]: 97%
Population Pyknosed Nuclei (%) [2]: 1%
Population Tubulin-Different-Phenotype (%) [2]: 8%
Total Cell Count [2]: 69
Population Apoptotic (%) [3]: 64%
Population Fragmented Nuclei (%) [3]: 31%
Population Healthy Nuclei (%) [3]: 50%
Population Hoechst High Intensity Objects (%) [3]: 9%
Population Mitochondria Different-Phenotype (%) [3]: 37%
Population Mitotic Cells (%) [3]: 36%
Population Normal (%) [3]: 90%
Population Pyknosed Nuclei (%) [3]: 18%
Population Tubulin-Different-Phenotype (%) [3]: 68%
Total Cell Count [3]: 148
Population Apoptotic (%) [4]: 80%
Population Fragmented Nuclei (%) [4]: 8%
Population Healthy Nuclei (%) [4]: 78%
Population Hoechst High Intensity Objects (%) [4]: 6%
Population Membrane Permeable-Phenotype (%) [4]: 10%
Population Mitochondria Different-Phenotype (%) [4]: 89%
Population Mitotic Cells (%) [4]: 20%
Population Normal (%) [4]: 93%
Population Pyknosed Nuclei (%) [4]: 13%
Population Tubulin-Different-Phenotype (%) [4]: 49%
Total Cell Count [4]: 78
Population Apoptotic (%) [5]: 53%
Population Fragmented Nuclei (%) [5]: 24%
Population Healthy Nuclei (%) [5]: 58%
Population Hoechst High Intensity Objects (%) [5]: 13%
Population Membrane Permeable-Phenotype (%) [5]: 26%
Population Mitochondria Different-Phenotype (%) [5]: 4%
Population Mitotic Cells (%) [5]: 46%
Population Normal (%) [5]: 86%
Population Pyknosed Nuclei (%) [5]: 17%
Population Tubulin-Different-Phenotype (%) [5]: 58%
Total Cell Count [5]: 99
Population Apoptotic (%) [6]: 20%
Population Fragmented Nuclei (%) [6]: 3%
Population Healthy Nuclei (%) [6]: 90%
Population Hoechst High Intensity Objects (%) [6]: 2%
Population Membrane Permeable-Phenotype (%) [6]: 4%
Population Mitotic Cells (%) [6]: 80%
Population Normal (%) [6]: 97%
Population Pyknosed Nuclei (%) [6]: 6%
Population Tubulin-Different-Phenotype (%) [6]: 8%
Total Cell Count [6]: 82
Population Apoptotic (%) [7]: 38%
Population Fragmented Nuclei (%) [7]: 38%
Population Healthy Nuclei (%) [7]: 45%
Population Hoechst High Intensity Objects (%) [7]: 17%
Population Membrane Permeable-Phenotype (%) [7]: 15%
Population Mitochondria Different-Phenotype (%) [7]: 40%
Population Mitotic Cells (%) [7]: 61%
Population Normal (%) [7]: 82%
Population Pyknosed Nuclei (%) [7]: 15%
Population Tubulin-Different-Phenotype (%) [7]: 60%
Total Cell Count [7]: 160
Population Apoptotic (%) [8]: 80%
Population Fragmented Nuclei (%) [8]: 16%
Population Healthy Nuclei (%) [8]: 64%
Population Hoechst High Intensity Objects (%) [8]: 3%
Population Membrane Permeable-Phenotype (%) [8]: 6%
Population Mitochondria Different-Phenotype (%) [8]: 78%
Population Mitotic Cells (%) [8]: 20%
Population Normal (%) [8]: 96%
Population Pyknosed Nuclei (%) [8]: 19%
Population Tubulin-Different-Phenotype (%) [8]: 25%
Total Cell Count [8]: 107
Population Apoptotic (%) [9]: 28%
Population Fragmented Nuclei (%) [9]: 34%
Population Healthy Nuclei (%) [9]: 52%
Population Hoechst High Intensity Objects (%) [9]: 13%
Population Membrane Permeable-Phenotype (%) [9]: 22%
Population Mitochondria Different-Phenotype (%) [9]: 1%
Population Mitotic Cells (%) [9]: 71%
Population Normal (%) [9]: 86%
Population Pyknosed Nuclei (%) [9]: 12%
Population Tubulin-Different-Phenotype (%) [9]: 45%
Total Cell Count [9]: 126
Population Apoptotic (%) [10]: 0%
Population Healthy Nuclei (%) [10]: 64%
Population Hoechst High Intensity Objects (%) [10]: 11%
Population Membrane Permeable-Phenotype (%) [10]: 9%
Population Mitochondria Different-Phenotype (%) [10]: 6%
Population Mitotic Cells (%) [10]: 100%
Population Normal (%) [10]: 88%
Population Pyknosed Nuclei (%) [10]: 0%
Population Tubulin-Different-Phenotype (%) [10]: 47%
Total Cell Count [10]: 127
Population Apoptotic (%) [11]: 80%
Population Fragmented Nuclei (%) [11]: 47%
Population Healthy Nuclei (%) [11]: 45%
Population Hoechst High Intensity Objects (%) [11]: 25%
Population Membrane Permeable-Phenotype (%) [11]: 9%
Population Mitochondria Different-Phenotype (%) [11]: 27%
Population Mitotic Cells (%) [11]: 20%
Population Normal (%) [11]: 74%
Population Pyknosed Nuclei (%) [11]: 7%
Population Tubulin-Different-Phenotype (%) [11]: 78%
Total Cell Count [11]: 191
Population Apoptotic (%) [12]: 100%
Population Fragmented Nuclei (%) [12]: 64%
Population Healthy Nuclei (%) [12]: 35%
Population Hoechst High Intensity Objects (%) [12]: 16%
Population Membrane Permeable-Phenotype (%) [12]: 11%
Population Mitochondria Different-Phenotype (%) [12]: 18%
Population Mitotic Cells (%) [12]: 0%
Population Normal (%) [12]: 83%
Population Pyknosed Nuclei (%) [12]: 0%
Population Tubulin-Different-Phenotype (%) [12]: 79%
Total Cell Count [12]: 259
